Data on 96 molecules can be found in ChEMBL document CHEMBL4513216, “Probing the Open Global Health Chemical Diversity Library for Multistage-Active Starting Points for Next-Generation Antimalarials” (ACS Infect Dis, 2020).

SMILES strings stand for the structures.

The data set in a line: Toxicity liver stage against HepG2, at 10uM. It is filed as cell-based. More on the design: test concentration 10 uM, cell line HepG2-A16-CD81EGFP. The note with it: human, HepG2-A16-CD81EGFP cells; read-out: INHIBITION
An outline of the steps: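 Uninfected HepG2-A16-CD81EGFP cells, 3 × 10^3 per well, 1536-well, plated on prespotted compound at 10 μM final, parasite-free screening media added to match infected plates; puromycin 10 μM positive, DMSO 0.5% negative; run in parallel with 48 h PbLuc assay at 37 °C, 5% CO2; viability by CellTiter-Glo luminescence, normalized to controls.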
Turning to `CC(=O)Cn1ncc(N2CCOCC2)cc1=O`, the cytotoxicity at 10 µM was determined as 7.26%.

Regarding `COc1ccsc1C(=O)NCCN1CCOCC1`, the cytotoxicity at 10 µM worked out at 6.57%.

For the molecule `CC(=O)N1CCC(N2CC[C@H](c3nc4cc(F)ccc4o3)C2)CC1`, the cytotoxicity at 10 µM was 2.23%.

For `CC(C)C[C@@H]1N[C@H](C(=O)NC(C)C)Cc2c[nH]c3cccc1c23`, the cytotoxicity at 10 µM was 7.37%.

On to `COc1cccc(-c2nc(CC(=O)NC3(C)CCS(=O)(=O)C3)cs2)c1` (stereo unspecified), for which the cytotoxicity at 10 µM worked out at 19%.

For `COc1cc(N2CCc3ncnc(-c4ccoc4)c3CC2)ncn1`, the cytotoxicity at 10 µM was found to be 14.9%.

As for `Cc1oncc1C(=O)N1CC[C@H]2CO[C@H](CN3CCCC3)[C@H]2C1`, the cytotoxicity at 10 µM was found to be 10.8%.

As to `COCCNC(=O)[C@H]1CC[C@@H]2[C@@H](CCN2S(C)(=O)=O)O1`, the cytotoxicity at 10 µM was -8.87%.

Turning to `CCn1ncc2c1C(COC)CN(S(=O)(=O)C1CC1)C2` (stereo unspecified), the cytotoxicity at 10 µM came out at 11.1%.

Consider `Cc1cnc(N2CCC3(CCCN(c4ncc(F)cn4)C3)C2)nc1` (stereo unspecified), for which the cytotoxicity at 10 µM is -124%.

As to `Cc1nc(CN2C(=O)COC3(CCN(C(N)=O)CC3)C2C)cs1` (stereo unspecified), the cytotoxicity at 10 µM was -130%.

Regarding `COCCC(=O)N1CCC2(CCN(Cc3ccc(OC)c(F)c3)C2)C1` (stereo unspecified), the cytotoxicity at 10 µM was 9.75%.

Take `Cc1nc(N2CCCC2)nc2c1CCN(C(=O)CC1CCCC1)CC2`: the cytotoxicity at 10 µM turned out to be 0.457%.

On to `CS(=O)(=O)CC(=O)N1C[C@@H]2COC[C@]2(c2nnc(C3CC3)o2)C1`, for which the cytotoxicity at 10 µM is -13.1%.

Regarding `Cc1nn(C)cc1-c1cc(C(F)(F)F)nn1CCC#N`, the cytotoxicity at 10 µM was 3.65%.

With `CCn1nc(C)c2nc(C(C)C)nc(N3CCN(C)CC3)c21`, the cytotoxicity at 10 µM was -2.45%.

For the molecule `CCCn1cc(Cl)c(C(=O)N2C[C@@H](O)[C@H](Oc3ccccc3)C2)n1`, the cytotoxicity at 10 µM amounted to 5.31%.

Turning to `Cn1cc(CN(Cc2ccccn2)Cc2ccccc2Cl)cn1`, the cytotoxicity at 10 µM is -2.48%.

For the molecule `Cc1c[nH]c(C2COCCN2C(=O)c2ccc(=O)[nH]n2)n1` (stereo unspecified), the cytotoxicity at 10 µM was -8.77%.

For `Cc1ccccc1CC(=O)N(C)CC1(O)CCCN(c2ccccn2)C1` (stereo unspecified), the cytotoxicity at 10 µM was -18.3%.

For the molecule `NC(=O)Nc1cc(F)ccc1SCC(F)F`, the cytotoxicity at 10 µM came to 0.0687%.

As to `COCCN1CCN(CC2(O)CCCCC2)CC1`, the cytotoxicity at 10 µM turned out to be 7.04%.

On to `NC1(c2nc(-c3ccccc3)cc(=O)[nH]2)CCCCC1`, for which the cytotoxicity at 10 µM was 7.25%.

On to `N#Cc1ccc(Cl)cc1NCC1CCOC1` (stereo unspecified), for which the cytotoxicity at 10 µM came out at 3.09%.

As for `CN1CCC(NC(=O)Nc2cnn(-c3ccccc3Cl)c2)CC1`, the cytotoxicity at 10 µM was -5.5%.

In the case of `Cc1cc(C)n(C2CCCN(C(=O)CN(C)C3CC3)C2)n1` (stereo unspecified), the cytotoxicity at 10 µM was -1.91%.

For `Cc1noc(C)c1NC(=O)N1CCC(NC(=O)OC(C)(C)C)CC1`, the cytotoxicity at 10 µM was 4%.

Turning to `CCOc1ccc(Cl)c(C(=O)N2CCCC(c3ccn[nH]3)C2)n1` (stereo unspecified), the cytotoxicity at 10 µM was 1.58%.

Turning to `Cc1nn(C)c(Cl)c1S(=O)(=O)N(CC(N)=O)CC(C)C`, the cytotoxicity at 10 µM is 8.18%.

`Cc1cccc(N2CCN(CCC(=O)NCc3nnc[nH]3)CC2)c1`: the cytotoxicity at 10 µM was -6.26%.

Turning to `CC(C)c1nsc(N2CCOC3(CCCC3)C2)n1`, the cytotoxicity at 10 µM came out at 0.243%.

`N#CCCNC(=O)CSc1ccc(F)cc1F`: the cytotoxicity at 10 µM was 3.94%.

With `O=C(CCc1ccc2c(c1)OCO2)Nc1cccnc1-n1cncn1`, the cytotoxicity at 10 µM was 4.98%.

On to `COc1ccc(OC(F)F)c(NCC(=O)NCC(=O)N2CCCC2)c1`, for which the cytotoxicity at 10 µM was -0.77%.

As for `O=C(NCc1ccccc1CN1CCOCC1)Nc1nncs1`, the cytotoxicity at 10 µM was 14.3%.

Consider `Cc1cccc(C2(CNC(C)c3nnc(C)o3)CCCC2)c1` (stereo unspecified), for which the cytotoxicity at 10 µM was determined as 6.73%.

As to `O=C(CN1CCCC(CO)C1)NCCOc1cccc(Cl)c1` (stereo unspecified), the cytotoxicity at 10 µM is -12.2%.

Take `O=C(NCCC1CCN(CC(F)(F)F)CC1)C1CCCOC1` (stereo unspecified): the cytotoxicity at 10 µM stood at 1.51%.

As to `CC(CCNC(=O)NCCNc1cnccn1)c1ccccc1` (stereo unspecified), the cytotoxicity at 10 µM was -4.08%.

Regarding `CN1CCC(NC(=O)Nc2ccc(F)c(Br)c2)C1=O` (stereo unspecified), the cytotoxicity at 10 µM was -137%.

With `COCCN(Cc1ccco1)Cc1nc(-c2ccccc2)no1`, the cytotoxicity at 10 µM worked out at 6.4%.

Turning to `CCc1nc(CC(=O)NC(C#N)CC)cs1` (stereo unspecified), the cytotoxicity at 10 µM turned out to be 10.3%.

Consider `COc1ccc(-c2noc(C3CCS(=O)(=O)C3)n2)cc1OC` (stereo unspecified), for which the cytotoxicity at 10 µM amounted to 5.4%.

Take `CC(NCCCC#N)c1ccc(-c2ccncc2)cc1` (stereo unspecified): the cytotoxicity at 10 µM was -1.93%.

For the molecule `C1CN(c2nc(C3CC3)no2)CCN(C2CCOCC2)C1`, the cytotoxicity at 10 µM turned out to be 0.442%.

In the case of `Cc1nc(CN2CC(CO)Oc3ccccc32)sc1C` (stereo unspecified), the cytotoxicity at 10 µM amounted to 0.918%.

Turning to `Cc1cnn(CC2CCCN2CC(=O)N(C)Cc2ccc(C)o2)c1` (stereo unspecified), the cytotoxicity at 10 µM was -7.19%.

Consider `CCN1CCN(S(=O)(=O)c2ncn(C)c2Cl)CC1`, for which the cytotoxicity at 10 µM is 20.9%.

As to `COc1ccc(NC(C)C(=O)N2CCN(Cc3ccccc3)CC2)cn1` (stereo unspecified), the cytotoxicity at 10 µM is 1.26%.

In the case of `O=C(C1CCC1)N1CCC2(CC1)OCCO2`, the cytotoxicity at 10 µM is 4.93%.

In the case of `O=C(c1ccnnc1)N1CCN2C[C@H](Oc3cccnc3)C[C@H]2C1`, the cytotoxicity at 10 µM came to 1.43%.

Take `COc1cccc(OCCCc2cncc(C(N)=O)c2)c1`: the cytotoxicity at 10 µM is -124%.

For the molecule `Cc1ccc2nc(C(=O)N3C[C@@H](C(=O)O)[C@H](c4cccnc4)C3)cn2c1`, the cytotoxicity at 10 µM worked out at 2.98%.

With `CC(Cc1cnccn1)NC(=O)c1cccc(CC2CCNCC2)c1` (stereo unspecified), the cytotoxicity at 10 µM is -9.37%.

Turning to `Cc1nc2c(c(N3C[C@@H](C)[C@@](C)(O)C3)n1)CCC2`, the cytotoxicity at 10 µM worked out at 9.74%.

For `CN1CCC(N(C)C[C@H]2CC[C@@H](Cc3cccc(CO)c3)O2)CC1`, the cytotoxicity at 10 µM was determined as 0.224%.

For the molecule `CC(=O)N1CCc2c(nc(N(C)C)nc2N(C)CCC2CCCCO2)C1` (stereo unspecified), the cytotoxicity at 10 µM is -7.97%.

For the molecule `O=C(N[C@@H]1CCNC[C@H]1O)c1ccc(O)c(Cl)c1`, the cytotoxicity at 10 µM is -5.46%.

`Cn1cccc1C(=O)N1CCC(c2nnc(Cn3ccnc3)n2C)CC1`: the cytotoxicity at 10 µM is -114%.

As to `CCC(NS(=O)(=O)c1ccc(C(=O)NC2CC2)cc1)c1cnn(C)c1` (stereo unspecified), the cytotoxicity at 10 µM stood at 7.64%.

As for `CCCc1cc(C(=O)N2CCC3(CCCNC3=O)C2)cs1` (stereo unspecified), the cytotoxicity at 10 µM is -142%.

On to `CC(=O)c1c(C)nn(CC(=O)N2Cc3cnc(C(C)(C)C)nc3C2)c1C`, for which the cytotoxicity at 10 µM is -0.539%.

In the case of `CCNc1ncc(C(=O)NCc2csc(-c3cnccn3)n2)cn1`, the cytotoxicity at 10 µM worked out at 0.185%.

On to `O=c1[nH]cnc2c1CCN(S(=O)(=O)c1ccc(OC(F)(F)F)cc1)C2`, for which the cytotoxicity at 10 µM amounted to 1.61%.

In the case of `CCCc1nnc(N2CCC3(CC2)CC(=O)NC(=O)C3)o1`, the cytotoxicity at 10 µM was 3.06%.

Take `O=C(O)Cc1cccc(-n2ccnc2-c2ccc(F)c(Cl)c2)c1`: the cytotoxicity at 10 µM is 2.17%.

Turning to `CCN(CCn1cccn1)Cc1nc(-c2cccs2)oc1C`, the cytotoxicity at 10 µM was -0.179%.

Take `Cc1cc(F)ccc1CN1CCC(O)(CN2CCCCC2)C1` (stereo unspecified): the cytotoxicity at 10 µM came to 14.8%.

As for `O=C(O)c1c[nH]c2cc(NS(=O)(=O)c3cccc(F)c3F)ccc12`, the cytotoxicity at 10 µM stood at 5.08%.

On to `CC(Cc1ccco1)NC(=O)Nc1cccnc1` (stereo unspecified), for which the cytotoxicity at 10 µM is -6.78%.

Turning to `CN(C(=O)NCc1ccsc1)C1CCN(c2ccccc2)C1=O` (stereo unspecified), the cytotoxicity at 10 µM was -5.63%.

For the molecule `Cc1cc(C(=O)NCc2ccnc(OCC(F)(F)F)c2)no1`, the cytotoxicity at 10 µM was -7.98%.

`CCOC1CCN(C(=O)NCCc2ccn(-c3ccccc3)n2)CC1`: the cytotoxicity at 10 µM is -0.088%.

On to `COc1ncccc1CNCc1c(C)nn(C)c1N1CCOCC1`, for which the cytotoxicity at 10 µM was -11.1%.

As for `CCc1nnsc1C(=O)N1CCCN(Cc2ccccc2)CC1`, the cytotoxicity at 10 µM is 7.57%.

For `N#Cc1ccc(CC(=O)N2CCCC(n3cccn3)C2)cc1` (stereo unspecified), the cytotoxicity at 10 µM was -1.95%.

For the molecule `COc1ccc(C(=O)N(C)Cc2cc(C)on2)c(F)c1`, the cytotoxicity at 10 µM is -5.2%.

Turning to `CCN1CCN(C(=O)C(C)N2CCN(Cc3nccn3C)CC2)CC1` (stereo unspecified), the cytotoxicity at 10 µM was -6.34%.

Turning to `CCn1ccnc1CN1CCN(CC(O)Cn2cccn2)CC1` (stereo unspecified), the cytotoxicity at 10 µM is -5.97%.

Consider `Cc1cnn(CC2CCCCN2CCC(=O)Nc2cc(C)on2)c1` (stereo unspecified), for which the cytotoxicity at 10 µM is -0.674%.

Turning to `Fc1ccc(F)c(CN2CCC(c3n[nH]c4ncccc34)CC2)c1`, the cytotoxicity at 10 µM is -25.4%.

Turning to `Cn1ccnc1CN1CCN2C[C@H](Oc3cncnc3)C[C@H]2C1`, the cytotoxicity at 10 µM was determined as 8.71%.

Take `Cc1ccc(N2C[C@H]3CCC[C@@H](CN(C)C)[C@H]3C2)nn1`: the cytotoxicity at 10 µM is 8.82%.

Turning to `CC1c2ncc(CN3CCN(C)CC3)n2CCN1CC1CC1` (stereo unspecified), the cytotoxicity at 10 µM was -20.3%.

In the case of `CN1C[C@@H]2CN(C(=O)NCc3cccc(F)c3)CCC[C@]2(C(=O)O)C1`, the cytotoxicity at 10 µM amounted to 1.14%.

In the case of `O=C(O)[C@]12CCCN(Cc3ccsc3)C[C@H]1CN(c1ncccn1)C2`, the cytotoxicity at 10 µM was -144%.

For `CN(C)CCOCC1CN(C(=O)c2ccsc2)Cc2ccnn2C1` (stereo unspecified), the cytotoxicity at 10 µM was -0.0653%.

Regarding `COCCN1C[C@@H](C)[C@@]2(COCCN(C(=O)c3cccc(C)n3)C2)C1`, the cytotoxicity at 10 µM came out at 7.13%.

`Cc1cnc(C(=O)N2CCCn3c(nc(CN(C)C)cc3=O)C2)cn1`: the cytotoxicity at 10 µM is -5.93%.

Consider `Cc1noc(C)c1CN1C[C@H](OCc2ccncc2)[C@H]2OCCC[C@H]21`, for which the cytotoxicity at 10 µM was 9.98%.

For the molecule `Cc1ccsc1C(=O)N1CCCn2c(nc(CN(C)C)cc2=O)C1`, the cytotoxicity at 10 µM was -0.385%.

With `O=C(N1CCCO1)[C@@]12CCO[C@@H]1CCN(Cc1ccccc1)C2`, the cytotoxicity at 10 µM is -13.6%.

Turning to `CC(C)C(=O)N1CCN(Cc2cnn(C)c2)CC2(CC(=O)N(C)C2)C1` (stereo unspecified), the cytotoxicity at 10 µM came out at 3.42%.

`c1cnc(N2CCC3(CCN(CC4CCOC4)CC3)C2)nc1` (stereo unspecified): the cytotoxicity at 10 µM is -5.56%.

In the case of `Cc1nc(CN2C(=O)COC3(CCN(CC4CC4)CC3)C2C)cs1` (stereo unspecified), the cytotoxicity at 10 µM is -131%.

Regarding `Cc1nc(N2CCCC2)nc2c1CN(C(C)C)CC2`, the cytotoxicity at 10 µM was -6.85%.
